Measured values: ChEMBL document CHEMBL4819122, “Novel 4-(piperazin-1-yl)quinolin-2(1H)-one bearing thiazoles with antiproliferative activity through VEGFR-2-TK inhibition” (Bioorg Med Chem, 2021)
Active and inactive are the calls of the source. The rule behind the calls is not given here.

Assays:
A549 = assay: Cytotoxicity against human A549 assessed as growth inhibition at 10 uM by NCI protocol relative to control; format: functional; details: read-out: GI
Outline: (§1)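 Run by NCI as a single-dose screen at 10 μM across the sixty-cell-line panel, which covers nine human tumour tissue types. The read-out is percent growth inhibition of treated cells relative to untreated cells.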

MCF7 = assay: Cytotoxicity against human MCF7 assessed as growth inhibition at 10 uM by NCI protocol relative to control; format: functional; details: read-out: GI; outline: as §1
OVCAR-4 = assay: Cytotoxicity against human OVCAR-4 assessed as growth inhibition at 10 uM by NCI protocol relative to control; format: functional; details: read-out: GI; outline: as §1
SNB-19 = assay: Cytotoxicity against human SNB-19 assessed as growth inhibition at 10 uM by NCI protocol relative to control; format: functional; details: read-out: GI
Outline: (§2)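 Run by the NCI under its standard protocol: one dose of 10 μM against a sixty-line panel from nine human tumour tissues. Result given as percent growth inhibition of treated cells relative to untreated cells.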

PC-3 = assay: Cytotoxicity against human PC3 assessed as growth inhibition at 10 uM by NCI protocol relative to control; format: functional; details: read-out: GI; outline: as §1
UO-31 = assay: Cytotoxicity against human UO31 assessed as growth inhibition at 10 uM by NCI protocol relative to control; format: functional; details: read-out: GI; outline: as §2
HCT-116 = assay: Cytotoxicity against human HCT-116 assessed as growth inhibition at 10 uM by NCI protocol relative to control; format: functional; details: read-out: GI; outline: as §1
T47D [1] = assay: Cytotoxicity against human T-47D assessed as growth inhibition at 10 uM by NCI protocol relative to control; format: functional; details: read-out: GI; outline: as §2
M14 = assay: Cytotoxicity against human M14 assessed as growth inhibition at 10 uM by NCI protocol relative to control; format: functional; details: read-out: GI; outline: as §1
MOLT-4 = assay: Cytotoxicity against human MOLT-4 assessed as growth inhibition at 10 uM by NCI protocol relative to control; format: functional; details: read-out: GI; outline: as §1
IGROV-1 = assay: Cytotoxicity against human IGROVI assessed as growth inhibition at 10 uM by NCI protocol relative to control; format: functional; details: read-out: GI; outline: as §1
HCT-15 = assay: Cytotoxicity against human HCT-15 assessed as growth inhibition at 10 uM by NCI protocol relative to control; format: functional; details: read-out: GI; outline: as §1
NCI-H522 = assay: Cytotoxicity against human NCI-H522 assessed as growth inhibition at 10 uM by NCI protocol relative to control; format: functional; details: read-out: GI; outline: as §1
EKVX = assay: Cytotoxicity against human EKVX assessed as growth inhibition at 10 uM by NCI protocol relative to control; format: functional; details: read-out: GI; outline: as §1
UACC-257 = assay: Cytotoxicity against human UACC-257 assessed as growth inhibition at 10 uM by NCI protocol relative to control; format: functional; details: read-out: GI; outline: as §2
UACC-62 = assay: Cytotoxicity against human UACC-62 assessed as growth inhibition at 10 uM by NCI protocol relative to control; format: functional; details: read-out: GI; outline: as §2
SF-268 = assay: Cytotoxicity against human SF-268 assessed as growth inhibition at 10 uM by NCI protocol relative to control; format: functional; details: read-out: GI; outline: as §1
NCI-H322M = assay: Cytotoxicity against human NCI-H322M assessed as growth inhibition at 10 uM by NCI protocol relative to control; format: functional; details: read-out: GI; outline: as §1
SN12C = assay: Cytotoxicity against human SN12C assessed as growth inhibition at 10 uM by NCI protocol relative to control; format: functional; details: read-out: GI; outline: as §2
NCI-H23 = assay: Cytotoxicity against human NCI-H23 assessed as growth inhibition at 10 uM by NCI protocol relative to control; format: functional; details: read-out: GI; outline: as §1
BT-549 = assay: Cytotoxicity against human BT-549 assessed as growth inhibition at 10 uM by NCI protocol relative to control; format: functional; details: read-out: GI; outline: as §1
HL-60 = assay: Cytotoxicity against human HL60 assessed as growth inhibition at 10 uM by NCI protocol relative to control; format: functional; details: read-out: GI; outline: as §1
OVCAR-3 = assay: Cytotoxicity against human OVCAR-3 assessed as growth inhibition at 10 uM by NCI protocol relative to control; format: functional; details: read-out: GI; outline: as §1
A498 = assay: Cytotoxicity against human A498 assessed as growth inhibition at 10 uM by NCI protocol relative to control; format: functional; details: read-out: GI; outline: as §1
T47D [2] = assay: Cytotoxicity against human T47D cells assessed as reduction in cell viability after 3 hrs by MTT assay
CAKI-1 = assay: Cytotoxicity against human Caki1 assessed as growth inhibition at 10 uM by NCI protocol relative to control; format: functional; details: read-out: GI; outline: as §1
SR = assay: Cytotoxicity against human SR assessed as growth inhibition at 10 uM by NCI protocol relative to control; format: functional; details: read-out: GI; outline: as §2
LOX IMVI = assay: Cytotoxicity against human LOX IMVI assessed as growth inhibition at 10 uM by NCI protocol relative to control; format: functional; details: read-out: GI; outline: as §1
MDA-MB-231 = assay: Cytotoxicity against human MDA-MB-231 assessed as growth inhibition at 10 uM by NCI protocol relative to control; format: functional; details: read-out: GI; outline: as §1
MDA-MB-468 = assay: Cytotoxicity against human MDA-MB-468 assessed as growth inhibition at 10 uM by NCI protocol relative to control; format: functional; details: read-out: GI; outline: as §1
ACHN = assay: Cytotoxicity against human ACHN assessed as growth inhibition at 10 uM by NCI protocol relative to control; format: functional; details: read-out: GI; outline: as §1
CCRF-CEM = assay: Cytotoxicity against human CCRF-CEM assessed as growth inhibition at 10 uM by NCI protocol relative to control; format: functional; details: read-out: GI; outline: as §1
RPMI-8226 = assay: Cytotoxicity against human RPMI-8226 assessed as growth inhibition at 10 uM by NCI protocol relative to control; format: functional; outline: as §1
SK-MEL-5 = assay: Cytotoxicity against human SK-MEL-5 assessed as growth inhibition at 10 uM by NCI protocol relative to control; format: functional; details: read-out: GI; outline: as §1
SF-295 = assay: Cytotoxicity against human SF-295 assessed as growth inhibition at 10 uM by NCI protocol relative to control; format: functional; details: read-out: GI; outline: as §1
OVCAR-5 = assay: Cytotoxicity against human OVCAR-5 assessed as growth inhibition at 10 uM by NCI protocol relative to control; format: functional, cell-based; outline: as §1
K562 = assay: Cytotoxicity against human K-562 assessed as growth inhibition at 10 uM by NCI protocol relative to control; format: functional; details: read-out: GI; outline: as §1
NCI-H460 = assay: Cytotoxicity against human NCI-H460 assessed as growth inhibition at 10 uM by NCI protocol relative to control; format: functional; details: read-out: GI; outline: as §1
HOP-62 = assay: Cytotoxicity against human HOP-62 assessed as growth inhibition at 10 uM by NCI protocol relative to control; format: functional; details: read-out: GI; outline: as §1
MDA-MB-435 = assay: Cytotoxicity against human MDA-MB-435 assessed as growth inhibition at 10 uM by NCI protocol relative to control; format: functional, cell-based; outline: as §1
NCI-H226 = assay: Cytotoxicity against human NCI-H226 assessed as growth inhibition at 10 uM by NCI protocol relative to control; format: functional; details: read-out: GI; outline: as §1
OVCAR-8 = assay: Cytotoxicity against human OVCAR-8 assessed as growth inhibition at 10 uM by NCI protocol relative to control; format: functional; details: read-out: GI; outline: as §1

Compound: COc1ccc(-c2csc(NC(=O)CN3CCN(c4cc(=O)n(-c5ccccc5)c5ccccc45)CC3)n2)cc1
- inhibition of growth at 10 µM (A549): 19.7%
- inhibition of growth at 10 µM (MCF7): 26%
- inhibition of growth at 10 µM (OVCAR-4): 70.4%
- inhibition of growth at 10 µM (SNB-19): 24.2%
- inhibition of growth at 10 µM (PC-3): 27.5%
- inhibition of growth at 10 µM (UO-31): 27.9%
- inhibition of growth at 10 µM (HCT-116): 28.9%
- inhibition of growth at 10 µM (T47D [1]): 60%
- inhibition of growth at 10 µM (M14): 16.1%
- inhibition of growth at 10 µM (MOLT-4): 53.1%
- inhibition of growth at 10 µM (IGROV-1): 21.5%
- inhibition of growth at 10 µM (HCT-15): 18%
- inhibition of growth at 10 µM (NCI-H522): 30.4%
- inhibition of growth at 10 µM (EKVX): 35.2%
- inhibition of growth at 10 µM (UACC-257): 27.8%
- inhibition of growth at 10 µM (UACC-62): 31.1%
- inhibition of growth at 10 µM (SF-268): 12.4%
- inhibition of growth at 10 µM (NCI-H322M): 12.6%
- inhibition of growth at 10 µM (SN12C): 16%
- inhibition of growth at 10 µM (NCI-H23): 35.7%
- inhibition of growth at 10 µM (BT-549): 19.9%
- inhibition of growth at 10 µM (HL-60): 30.2%
- inhibition of growth at 10 µM (OVCAR-3): 17.1%
- inhibition of growth at 10 µM (A498): 13%
- IC50 (T47D [2]): 8.11 µM
- inhibition of growth at 10 µM (CAKI-1): 16.1%
- inhibition of growth at 10 µM (SR): 11.2%
- inhibition of growth at 10 µM (LOX IMVI): 15%
- inhibition of growth at 10 µM (MDA-MB-231): 22.4%
- inhibition of growth at 10 µM (MDA-MB-468): 55.3%
- inhibition of growth at 10 µM (ACHN): 19%
- inhibition of growth at 10 µM (CCRF-CEM): 24.9%
- growth inhibition (GI) (RPMI-8226): inactive
- inhibition of growth at 10 µM (SK-MEL-5): 53%
- inhibition of growth at 10 µM (SF-295): 22.9%
- growth inhibition (GI) (OVCAR-5): inactive
- inhibition of growth at 10 µM (K562): 56.4%
- inhibition of growth at 10 µM (NCI-H460): 15.9%
- inhibition of growth at 10 µM (HOP-62): 12.4%
- growth inhibition (GI) (MDA-MB-435): inactive
- inhibition of growth at 10 µM (NCI-H226): 18.7%
- inhibition of growth at 10 µM (OVCAR-8): 15.5%
